We go through 8 molecules from ChEMBL document CHEMBL2016533, “Paviosides A-H, eight new oleane type saponins from Aesculus pavia with cytotoxic activity” (Bioorg Med Chem, 2012).

The subject of one test is J774. In words: Cytotoxicity against mouse J774 cells after 72 hrs by MTT assay. It counts as functional, cell-based. As to conditions: J774, 72 h. Summed up: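 J774 murine monocyte/macrophage cells are kept in suspension in stirred bottles (37 °C, DMEM, 10% FBS, 25 mM HEPES, 2 mM glutamine), then plated and allowed 2 h to adhere (37 °C, 5% CO2). Medium is refreshed, 1.2 v/v serial dilutions are added, and cells incubate 72 h. MTT (5 mg/mL) is added for 3 h, then solubilized in 50% DMF/20% SDS, pH 4.5. % dead cells = 100 − (OD treated/OD control)×100.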

The next test deals with WEHI-164. In words: Cytotoxicity against mouse WEHI164 cells after 72 hrs by MTT assay. It counts as functional, cell-based. As to conditions: WEHI-164, 72 h. The method, boiled down: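 WEHI 164 murine fibrosarcoma cells are kept adherent (DMEM, 10% heat-inactivated FBS, 25 mM HEPES), then plated and allowed 2 h to adhere (37 °C, 5% CO2). Medium is refreshed, 1.2 v/v serial dilutions are added, and cells incubate 72 h. MTT (5 mg/mL) is added for 3 h, then solubilized in 50% DMF/20% SDS, pH 4.5. % dead cells = 100 − (OD treated/OD control)×100.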
(Tetrazolium dyes change colour on reduction, which living cells bring about.)

≈ marks a conversion by molar mass, not a printed value.

For the molecule `C/C=C(/C)C(=O)O[C@H]1[C@H](OC(C)=O)[C@]2(CO)[C@H](O)C[C@]3(C)C(=CC[C@@H]4[C@@]5(C)CC[C@H](O[C@@H]6O[C@H](C(=O)O)[C@@H](O[C@@H]7OC[C@@H](O)[C@H](O)[C@H]7O)[C@H](O)[C@H]6O[C@@H]6OC[C@@H](O)[C@H](O)[C@H]6O)[C@](C)(CO)[C@@H]5CC[C@]43C)[C@@H]2CC1(C)C` [PAVIOSIDEH], the IC50 (as a rule, the point on the concentration scale where inhibition reaches its midpoint) with J774 stood at 3.5 µg/mL (≈ 3.27 µM); in the test on WEHI-164, 3.2 µg/mL (≈ 2.99 µM).

Consider `C/C=C(/C)C(=O)O[C@H]1[C@H](OC(C)=O)[C@]2(CO)[C@H](O)C[C@]3(C)C(=CC[C@@H]4[C@@]5(C)CC[C@H](O[C@@H]6O[C@H](C(=O)O)[C@@H](O[C@@H]7O[C@H](CO)[C@H](O)[C@H](O)[C@H]7O)[C@H](O)[C@H]6O[C@@H]6OC[C@@H](O)[C@H](O)[C@H]6O)C(C)(C)[C@@H]5CC[C@]43C)[C@@H]2CC1(C)C` [PAVIOSIDED], for which the values for the IC50 with J774 and in the test on WEHI-164 were 6.6 µg/mL (≈ 6.08 µM) and 7.1 µg/mL (≈ 6.54 µM), respectively.

In the case of `C/C=C(\C)C(=O)O[C@H]1[C@H](OC(C)=O)[C@]2(CO)[C@H](O)C[C@]3(C)C(=CC[C@@H]4[C@@]5(C)CC[C@H](O[C@@H]6O[C@H](C(=O)O)[C@@H](O[C@@H]7O[C@H](CO)[C@H](O)[C@H](O)[C@H]7O)[C@H](O)[C@H]6O[C@@H]6OC[C@@H](O)[C@H](O)[C@H]6O)C(C)(C)[C@@H]5CC[C@]43C)[C@@H]2CC1(C)C` [PAVIOSIDEC], the IC50 with J774 is 5.7 µg/mL (≈ 5.25 µM); with WEHI-164, 6.5 µg/mL (≈ 5.99 µM).

Consider `C/C=C(\C)C(=O)O[C@H]1[C@H](OC(C)=O)[C@]2(CO)[C@H](O)C[C@]3(C)C(=CC[C@@H]4[C@@]5(C)CC[C@H](O[C@@H]6O[C@H](C(=O)O)[C@@H](O[C@@H]7O[C@H](CO)[C@@H](O)[C@H](O)[C@H]7O)[C@H](O)[C@H]6O[C@@H]6OC[C@@H](O)[C@H](O)[C@H]6O)C(C)(C)[C@@H]5CC[C@]43C)[C@@H]2CC1(C)C` [PAVIOSIDEA], for which the IC50 in the test with J774 was 5.7 µg/mL (≈ 5.25 µM); in the test on WEHI-164, 4.8 µg/mL (≈ 4.42 µM).

Regarding `C/C=C(\C)C(=O)O[C@H]1[C@H](OC(C)=O)[C@]2(CO)[C@H](O)C[C@]3(C)C(=CC[C@@H]4[C@@]5(C)CC[C@H](O[C@@H]6O[C@H](C(=O)O)[C@@H](O[C@@H]7OC[C@@H](O)[C@H](O)[C@H]7O)[C@H](O)[C@H]6O[C@@H]6OC[C@@H](O)[C@H](O)[C@H]6O)[C@](C)(CO)[C@@H]5CC[C@]43C)[C@@H]2CC1(C)C` [PAVIOSIDEG], the figures for the concentration for half-maximal inhibition (IC50) in the test on J774 and in the test with WEHI-164 were 3.6 µg/mL (≈ 3.36 µM) and 3.5 µg/mL (≈ 3.27 µM), respectively.

Take `C/C=C(\C)C(=O)O[C@H]1[C@H](OC(C)=O)[C@]2(CO)[C@H](O)C[C@]3(C)C(=CC[C@@H]4[C@@]5(C)CC[C@H](O[C@@H]6O[C@H](C(=O)O)[C@@H](O[C@@H]7OC[C@@H](O)[C@H](O)[C@H]7O)[C@H](O)[C@H]6O[C@@H]6OC[C@@H](O)[C@H](O)[C@H]6O)C(C)(C)[C@@H]5CC[C@]43C)[C@@H]2CC1(C)C` [PAVIOSIDEE]: the values for the half-inhibitory concentration (IC50) in the test with J774 and with WEHI-164 were 2.9 µg/mL (≈ 2.75 µM) and 2.1 µg/mL (≈ 1.99 µM), respectively.

With `C/C=C(/C)C(=O)O[C@H]1[C@H](OC(C)=O)[C@]2(CO)[C@H](O)C[C@]3(C)C(=CC[C@@H]4[C@@]5(C)CC[C@H](O[C@@H]6O[C@H](C(=O)O)[C@@H](O[C@@H]7OC[C@@H](O)[C@H](O)[C@H]7O)[C@H](O)[C@H]6O[C@@H]6OC[C@@H](O)[C@H](O)[C@H]6O)C(C)(C)[C@@H]5CC[C@]43C)[C@@H]2CC1(C)C` [PAVIOSIDEF], the 50% inhibitory concentration (IC50) with J774 turned out to be 2.8 µg/mL (≈ 2.65 µM); in the test on WEHI-164, 2.3 µg/mL (≈ 2.18 µM).

Consider `C/C=C(/C)C(=O)O[C@H]1[C@H](OC(C)=O)[C@]2(CO)[C@H](O)C[C@]3(C)C(=CC[C@@H]4[C@@]5(C)CC[C@H](O[C@@H]6O[C@H](C(=O)O)[C@@H](O[C@@H]7O[C@H](CO)[C@@H](O)[C@H](O)[C@H]7O)[C@H](O)[C@H]6O[C@@H]6OC[C@@H](O)[C@H](O)[C@H]6O)C(C)(C)[C@@H]5CC[C@]43C)[C@@H]2CC1(C)C` [PAVIOSIDEB], for which the 50% inhibitory concentration (IC50) turned out to be 5.1 µg/mL (≈ 4.7 µM) with J774 and 4.9 µg/mL (≈ 4.52 µM) with WEHI-164.
